Measured values: ChEMBL document CHEMBL4425120, “N1-Azinylsulfonyl-1H-indoles: 5-HT6 Receptor Antagonists with Procognitive and Antidepressant-Like Properties” (ACS Med Chem Lett, 2016)
pIC50, pKi: −log10 of the molar value. Calls of active or inactive are those of the source. The rule behind the calls is not given here.

Key:
[1] = Mutagenicity in Salmonella typhimurium TA1537 at 0.2 to 16 ug/ml after 48 hrs by Ames test; assay type: toxicity; settings: salmonella enterica subsp. enterica serovar typhimurium
[2] = Toxicity in Sprague-Dawley rat assessed as effect on locomotory activity at 0.1 to 1 mg/kg, ip measured for 5 mins by open field test; assay type: organism-based; settings: in vivo
[3] = molecular target: Alpha-2C adrenergic receptor (Homo sapiens) (UniProt P18825); assay: Displacement of [3H]RX 821002 from human recombinant adrenergic alpha 2C receptor expressed in CHO cells after 60 mins by scintillation counting; assay type: cell-based
[4] = molecular target: 5-hydroxytryptamine receptor 7 (Homo sapiens, UniProt P34969); assay: Displacement of [3H]-5-CT from human 5-HT7B receptor expressed in HEK293 cells by microbeta liquid scintillation counting; assay type: cell-based
Procedure, shortened: (§1)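 Ki values reported as the mean of two independent radioligand binding experiments.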

[5] = molecular target: T1, 5-hydroxytryptamine receptor 1A (Homo sapiens, UniProt P08908); assay: Displacement of [3H]-8-OH-DPAT from human 5-HT1A receptor expressed in HEK293 cells by microbeta liquid scintillation counting; assay type: cell-based; procedure, shortened: as §1
T1 sequence (P08908 whole entry): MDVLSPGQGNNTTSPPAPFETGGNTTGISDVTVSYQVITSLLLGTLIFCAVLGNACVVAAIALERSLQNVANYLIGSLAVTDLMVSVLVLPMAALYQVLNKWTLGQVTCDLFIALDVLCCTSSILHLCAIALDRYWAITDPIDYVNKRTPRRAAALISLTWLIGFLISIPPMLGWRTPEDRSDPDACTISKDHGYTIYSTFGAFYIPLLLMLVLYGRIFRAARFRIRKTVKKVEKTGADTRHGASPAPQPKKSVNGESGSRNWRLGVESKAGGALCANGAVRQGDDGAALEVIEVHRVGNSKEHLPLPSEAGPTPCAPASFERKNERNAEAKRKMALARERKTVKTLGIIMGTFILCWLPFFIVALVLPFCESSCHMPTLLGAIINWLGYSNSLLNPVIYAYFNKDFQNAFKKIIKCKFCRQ

[6] = molecular target: Histamine H1 receptor (Homo sapiens) (UniProt P35367); assay: Displacement of [3H]pyrilamine from human recombinant histamine H1 receptor expressed in HEK293 cells after 60 mins by scintillation counting.; assay type: cell-based
D(3) dopamine receptor = D(3) dopamine receptor (Homo sapiens, UniProt P35462); assay: Antagonist activity at human recombinant dopamine D3 receptor expressed in CHO cells assessed as inhibition of dopamine-induced cAMP accumulation after 30 mins by HTRF assay; assay type: functional, cell-based
Chain of D(3) dopamine receptor (P35462 whole entry): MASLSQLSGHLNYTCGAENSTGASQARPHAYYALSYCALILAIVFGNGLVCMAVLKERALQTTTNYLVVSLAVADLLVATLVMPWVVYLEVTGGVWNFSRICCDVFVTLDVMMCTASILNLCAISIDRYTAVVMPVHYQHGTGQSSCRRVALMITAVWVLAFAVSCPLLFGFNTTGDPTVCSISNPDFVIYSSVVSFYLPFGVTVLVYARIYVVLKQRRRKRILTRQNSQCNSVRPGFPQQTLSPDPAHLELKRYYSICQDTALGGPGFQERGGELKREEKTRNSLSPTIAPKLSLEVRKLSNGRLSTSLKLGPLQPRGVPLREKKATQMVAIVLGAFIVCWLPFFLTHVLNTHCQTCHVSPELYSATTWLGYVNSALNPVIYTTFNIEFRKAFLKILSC

Cytochrome P450 2D6 = Cytochrome P450 2D6 (Homo sapiens, UniProt P10635); assay: Inhibition of human CYP2D6 expressed in supersomes assessed as bufuralol 1'-hydroxylation after 15 mins by HPLC analysis; assay type: ADME
Chain of Cytochrome P450 2D6 (P10635 whole entry): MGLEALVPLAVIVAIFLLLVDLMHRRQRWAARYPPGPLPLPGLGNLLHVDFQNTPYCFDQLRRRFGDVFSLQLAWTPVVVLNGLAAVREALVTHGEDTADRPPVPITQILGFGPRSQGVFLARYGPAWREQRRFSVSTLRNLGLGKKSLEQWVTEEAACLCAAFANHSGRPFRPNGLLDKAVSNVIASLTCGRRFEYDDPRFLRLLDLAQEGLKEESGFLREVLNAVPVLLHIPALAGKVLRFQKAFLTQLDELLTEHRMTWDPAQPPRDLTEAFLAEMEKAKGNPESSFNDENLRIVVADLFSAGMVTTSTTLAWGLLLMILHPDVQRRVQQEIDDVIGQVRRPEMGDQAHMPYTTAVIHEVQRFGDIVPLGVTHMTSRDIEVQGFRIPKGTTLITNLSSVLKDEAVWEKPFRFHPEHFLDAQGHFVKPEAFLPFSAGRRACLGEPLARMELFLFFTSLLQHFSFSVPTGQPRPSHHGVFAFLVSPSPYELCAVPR

[7] = Solubility of the compound at pH 7.4; assay type: physicochemical; settings: buffer
[8] = Intrinsic clearance in rat liver microsomes at 20 uM after 15 mins in presence of NADPH-regenerating system by UPLC/MS analysis; assay type: ADME, Microsome; settings: read-out: CLH
[9] = molecular target: 5-hydroxytryptamine receptor 2C (Homo sapiens) (UniProt P28335); assay: Displacement of [3H]mesulergine from human recombinant 5-HT2C receptor expressed in HEK293 cells after 120 mins by scintillation counting; assay type: cell-based
Rattus norvegicus [10] = assay: Antidepressant activity in Sprague-Dawley rat assessed as increase in climbing time at 0.3 mg/kg, ip adminstered 60 mins prior to testing measured for 5 mins by forced swimming test; assay type: functional, organism-based
Procedure, shortened: (§2)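 Modified forced swim test in rats with i.p. dosing. Immobility time and climbing time were scored. Data are mean ± SEM, n = 7–8 animals per group, compared against the vehicle-treated group.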

Cytochrome P450 2C9 = Cytochrome P450 2C9 (Homo sapiens, UniProt P11712); assay: Inhibition of human CYP2C9 expressed in supersomes assessed as diclofenac 4'-hydroxylation after 15 mins by HPLC analysis; assay type: ADME
[11] = molecular target: Sodium-dependent serotonin transporter (Homo sapiens) (UniProt P31645); assay: Displacement of [3H]imipramine from human recombinant SERT expressed in CHO cells after 60 mins by scintillation counting; assay type: cell-based
Chain of Sodium-dependent serotonin transporter (Homo sapiens) (P31645 whole entry, looked up): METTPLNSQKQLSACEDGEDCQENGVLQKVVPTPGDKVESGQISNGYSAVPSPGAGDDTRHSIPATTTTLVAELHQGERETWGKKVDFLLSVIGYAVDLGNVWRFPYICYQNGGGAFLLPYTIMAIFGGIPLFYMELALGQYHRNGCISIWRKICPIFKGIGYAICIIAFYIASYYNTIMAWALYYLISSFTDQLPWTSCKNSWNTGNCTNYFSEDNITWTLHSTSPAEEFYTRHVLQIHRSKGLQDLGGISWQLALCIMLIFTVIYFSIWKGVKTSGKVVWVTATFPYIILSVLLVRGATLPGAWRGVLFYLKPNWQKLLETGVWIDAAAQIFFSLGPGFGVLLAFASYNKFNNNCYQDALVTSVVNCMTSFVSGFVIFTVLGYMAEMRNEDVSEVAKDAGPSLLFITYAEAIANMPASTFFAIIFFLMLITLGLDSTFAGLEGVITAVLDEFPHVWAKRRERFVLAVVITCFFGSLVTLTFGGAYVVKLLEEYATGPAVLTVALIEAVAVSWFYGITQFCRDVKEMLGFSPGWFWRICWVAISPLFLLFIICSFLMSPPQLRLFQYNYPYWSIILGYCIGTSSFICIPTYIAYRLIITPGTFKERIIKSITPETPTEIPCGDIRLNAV

Rattus norvegicus [12] = assay: Cognitive enhancing effect in ip dosed Sprague-Dawley rat assessed as reversal of PCP induced memory deficit administered 1 hour and 15 mins before familiarization phase by novel object recognition test; assay type: functional; settings: for minimal effective dose: read-out: MED
Procedure, shortened: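 Memory deficit induced with PCP in rats. Test and reference agents were given i.p., and the reversal of the deficit in novel-object recognition was scored. Data are mean ± SEM, n = 7–12 animals per group, compared against the vehicle and PCP groups.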

[13] = molecular target: 5-hydroxytryptamine receptor 2B (Homo sapiens) (UniProt P41595); assay: Agonist activity at human recombinant 5-HT2B receptor expressed in HEK-293 cells assessed as IP1 accumulation at 1 uM after 30 mins by HTRF assay; assay type: functional, cell-based
Chain of 5-hydroxytryptamine receptor 2B (Homo sapiens) (P41595 whole entry): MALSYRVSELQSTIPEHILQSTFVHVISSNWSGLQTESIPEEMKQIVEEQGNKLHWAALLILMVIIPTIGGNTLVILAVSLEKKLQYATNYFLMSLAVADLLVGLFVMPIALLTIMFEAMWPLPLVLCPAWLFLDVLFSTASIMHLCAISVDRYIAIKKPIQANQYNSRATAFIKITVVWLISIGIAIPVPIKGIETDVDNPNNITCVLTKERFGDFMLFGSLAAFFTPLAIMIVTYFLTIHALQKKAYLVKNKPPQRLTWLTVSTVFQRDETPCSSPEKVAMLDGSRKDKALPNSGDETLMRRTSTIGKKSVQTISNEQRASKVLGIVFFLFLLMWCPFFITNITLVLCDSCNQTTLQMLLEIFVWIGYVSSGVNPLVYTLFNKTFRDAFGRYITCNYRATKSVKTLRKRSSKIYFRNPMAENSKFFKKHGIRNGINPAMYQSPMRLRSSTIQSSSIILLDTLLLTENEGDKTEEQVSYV

[14] = Solubility of the compound at pH 2; assay type: physicochemical; settings: buffer
Cytochrome P450 1A2 = Cytochrome P450 1A2 (Homo sapiens, UniProt P05177); assay: Inhibition of human CYP1A2 expressed in supersomes assessed as caffeine 3-N-demethylation after 15 mins by HPLC analysis; assay type: ADME
Chain of Cytochrome P450 1A2 (P05177 whole entry): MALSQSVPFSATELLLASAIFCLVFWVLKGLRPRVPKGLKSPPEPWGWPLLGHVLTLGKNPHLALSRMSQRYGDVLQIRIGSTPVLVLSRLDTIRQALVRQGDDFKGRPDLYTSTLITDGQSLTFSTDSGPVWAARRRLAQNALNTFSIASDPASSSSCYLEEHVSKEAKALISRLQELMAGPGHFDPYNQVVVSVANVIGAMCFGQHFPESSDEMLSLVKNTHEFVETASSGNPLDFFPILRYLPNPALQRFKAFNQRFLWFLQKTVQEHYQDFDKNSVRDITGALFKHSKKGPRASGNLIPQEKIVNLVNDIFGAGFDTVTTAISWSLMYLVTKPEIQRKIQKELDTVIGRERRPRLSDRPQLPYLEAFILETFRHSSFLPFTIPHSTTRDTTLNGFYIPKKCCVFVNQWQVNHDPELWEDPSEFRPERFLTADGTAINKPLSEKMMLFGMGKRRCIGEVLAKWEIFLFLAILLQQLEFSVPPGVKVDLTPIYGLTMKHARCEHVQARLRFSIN

[15] = Ratio of drug level in Wistar rat brain to plasma at 3 mg/kg, ip after 15 to 90 mins by LC-MS/MS analysis; assay type: ADME, organism-based; settings: read-out: BPR
Procedure, shortened: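 Male Wistar rats received a single 3 mg/kg i.p. dose. Brain and plasma drug levels were measured at 15, 30 and 90 min after dosing. Brain level is expressed as ng/g tissue, alongside the brain-to-plasma concentration ratio.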

[16] = molecular target: 5-hydroxytryptamine receptor 6 (Homo sapiens, UniProt P50406); assay: Displacement of [3H]-LSD from human 5-HT6 receptor expressed in HEK293 cells by microbeta liquid scintillation counting; assay type: cell-based; procedure, shortened: as §1
Homo sapiens [17] = organism: Homo sapiens; assay: Selectivity ratio of Ki for human 5-HT1A receptor expressed in HEK293 cells to Ki for human 5-HT6 receptor expressed in HEK293 cells; assay type: cell-based
[18] = molecular target: Muscarinic acetylcholine receptor M1 (Homo sapiens) (UniProt P11229); assay: Displacement of [3H]pirenzepine from human recombinant muscarinic M1 receptor expressed in CHO cells after 60 mins by scintillation counting; assay type: cell-based
Chain of Muscarinic acetylcholine receptor M1 (Homo sapiens) (P11229 whole entry): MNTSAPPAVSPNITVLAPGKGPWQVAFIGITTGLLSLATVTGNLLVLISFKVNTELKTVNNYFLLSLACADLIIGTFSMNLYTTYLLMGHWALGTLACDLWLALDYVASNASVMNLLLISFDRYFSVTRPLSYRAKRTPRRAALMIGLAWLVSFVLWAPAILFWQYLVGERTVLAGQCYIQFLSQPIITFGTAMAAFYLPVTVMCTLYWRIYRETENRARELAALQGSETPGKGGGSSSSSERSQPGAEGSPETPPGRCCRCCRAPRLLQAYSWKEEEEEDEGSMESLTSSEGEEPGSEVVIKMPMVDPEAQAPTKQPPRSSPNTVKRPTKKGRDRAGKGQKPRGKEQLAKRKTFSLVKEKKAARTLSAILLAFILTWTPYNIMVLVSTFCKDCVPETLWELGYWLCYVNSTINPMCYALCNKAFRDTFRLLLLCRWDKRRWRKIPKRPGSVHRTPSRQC

Homo sapiens [19] = organism: Homo sapiens; assay: Selectivity ratio of Ki for human 5-HT2A receptor expressed in HEK293 cells to Ki for human 5-HT6 receptor expressed in HEK293 cells; assay type: cell-based
Rattus norvegicus [20] = assay: Antidepressant activity in Sprague-Dawley rat assessed as reduction in immobility time at 0.3 mg/kg, ip adminstered 60 mins prior to testing measured for 5 mins by forced swimming test; assay type: functional, organism-based; procedure, shortened: as §2
[21] = molecular target: Voltage-gated inwardly rectifying potassium channel KCNH2 (Homo sapiens, UniProt Q12809); assay: Displacement of [3H]Dofetilide from human recombinant ERG expressed in HEK293 cells at 10 to 50 uM after 60 mins by scintillation counting; assay type: cell-based; settings: hek293, 1 h
Chain of Voltage-gated inwardly rectifying potassium channel KCNH2 (Q12809 whole entry): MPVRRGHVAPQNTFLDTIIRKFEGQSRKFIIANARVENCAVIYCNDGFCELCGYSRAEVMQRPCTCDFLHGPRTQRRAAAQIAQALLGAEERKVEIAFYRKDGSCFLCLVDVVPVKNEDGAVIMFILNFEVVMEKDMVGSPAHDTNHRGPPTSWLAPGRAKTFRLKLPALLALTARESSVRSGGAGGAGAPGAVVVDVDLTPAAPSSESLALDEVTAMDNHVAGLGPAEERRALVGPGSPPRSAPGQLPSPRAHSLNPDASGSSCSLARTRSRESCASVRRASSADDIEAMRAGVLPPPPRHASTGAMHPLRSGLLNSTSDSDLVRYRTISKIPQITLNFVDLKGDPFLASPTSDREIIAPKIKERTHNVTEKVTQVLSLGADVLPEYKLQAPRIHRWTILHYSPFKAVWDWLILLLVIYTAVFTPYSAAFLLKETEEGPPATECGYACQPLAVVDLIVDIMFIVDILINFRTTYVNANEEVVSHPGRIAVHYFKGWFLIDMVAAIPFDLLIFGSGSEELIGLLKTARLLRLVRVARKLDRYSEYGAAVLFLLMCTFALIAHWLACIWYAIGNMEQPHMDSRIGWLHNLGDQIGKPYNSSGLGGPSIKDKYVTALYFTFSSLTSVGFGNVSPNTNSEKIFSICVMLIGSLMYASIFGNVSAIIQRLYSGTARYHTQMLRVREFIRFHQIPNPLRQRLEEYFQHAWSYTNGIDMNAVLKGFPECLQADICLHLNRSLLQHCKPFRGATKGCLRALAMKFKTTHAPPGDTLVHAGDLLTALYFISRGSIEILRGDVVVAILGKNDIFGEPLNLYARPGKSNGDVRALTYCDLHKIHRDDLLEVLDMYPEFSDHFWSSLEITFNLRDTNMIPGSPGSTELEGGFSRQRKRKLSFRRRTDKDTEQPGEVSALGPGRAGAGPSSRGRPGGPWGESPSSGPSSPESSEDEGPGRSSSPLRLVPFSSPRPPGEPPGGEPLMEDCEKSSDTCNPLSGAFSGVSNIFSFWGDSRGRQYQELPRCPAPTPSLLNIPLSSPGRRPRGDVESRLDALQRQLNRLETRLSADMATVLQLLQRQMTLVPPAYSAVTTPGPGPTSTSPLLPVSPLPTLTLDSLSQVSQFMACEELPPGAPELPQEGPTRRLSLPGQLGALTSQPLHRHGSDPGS

[22] = molecular target: Adrenergic receptor alpha-1 (Rattus norvegicus) (UniProt P15823+P23944+P43140); assay: Displacement of [3H]prazosin from rat cerebral cortex adrenergic alpha 1 receptor after 60 mins by scintillation counting
Cytochrome P450 3A4 = Cytochrome P450 3A4 (Homo sapiens, UniProt P08684); assay: Inhibition of human CYP3A4 expressed in supersomes assessed as testosterone 6beta-hydroxylation after 15 mins by HPLC analysis; assay type: ADME
Chain of Cytochrome P450 3A4 (P08684 whole entry): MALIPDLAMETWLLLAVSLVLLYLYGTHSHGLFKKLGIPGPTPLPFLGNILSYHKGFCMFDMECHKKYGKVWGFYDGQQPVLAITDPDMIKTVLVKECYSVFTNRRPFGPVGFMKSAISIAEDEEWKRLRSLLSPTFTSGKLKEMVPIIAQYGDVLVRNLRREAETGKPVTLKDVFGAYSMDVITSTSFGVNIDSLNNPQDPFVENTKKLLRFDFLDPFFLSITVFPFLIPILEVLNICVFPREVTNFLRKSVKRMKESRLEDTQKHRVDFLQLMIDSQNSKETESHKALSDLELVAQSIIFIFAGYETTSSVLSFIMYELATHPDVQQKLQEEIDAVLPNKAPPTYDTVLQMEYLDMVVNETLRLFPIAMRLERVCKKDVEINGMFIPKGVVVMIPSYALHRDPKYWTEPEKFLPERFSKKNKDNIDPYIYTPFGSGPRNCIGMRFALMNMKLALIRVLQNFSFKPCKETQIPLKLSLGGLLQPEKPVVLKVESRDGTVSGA

Cytochrome P450 2C19 = Cytochrome P450 2C19 (Homo sapiens, UniProt P33261); assay: Inhibition of human CYP2C19 expressed in supersomes assessed as perazine N-demethylation after 15 mins by HPLC analysis; assay type: ADME

| SMILES | Activity [1] | Activity [2] | inhibition [3] [%] | pKi [4] | pKi [5] | inhibition [6] [%] | inhibition (D(3) dopamine receptor) | pIC50 (Cytochrome P450 2D6) | solubility [7] [µg/mL] | microsomal CLint at 20 µM [8] [µL/min/mg] | inhibition [9] [%] | Activity (Rattus norvegicus [10]) | pIC50 (Cytochrome P450 2C9) | inhibition [11] [%] | Activity (Rattus norvegicus [12]) | minimal effective dose (Rattus norvegicus [12]) [mg/kg] | Activity [13] [%] | solubility [14] [µg/mL] | pIC50 (Cytochrome P450 1A2) | Kp [15] | further results |
| --- | --- | --- | --- | --- | --- | --- | --- | --- | --- | --- | --- | --- | --- | --- | --- | --- | --- | --- | --- | --- | --- |
| COc1ccc2c(c1)c(C1=CCNCC1)cn2S(=O)(=O)c1cncc2ccccc12 | Non-Toxic | Non-Toxic | 21 | 5.11 | 5.30 | 15 | inactive | < 4.00 | > 5000 | 10 | 15 | Active | < 4.00 | 6 | Dose-dependent effect | 1 | < 13 | > 5000 | 4.00 | 0.1 to 0.6 | pKi [16]: 8.52; Ratio Ki (Homo sapiens [17]): 70; inhibition [18]: 0%; Ratio Ki (Homo sapiens [19]): 70; Activity (Rattus norvegicus [20]): Active; inhibition (INH) [21]: Not Active; inhibition [22]: 40%; pIC50 (Cytochrome P450 3A4): 4.59; pIC50 (Cytochrome P450 2C19): < 4.00 |
| COc1ccc2c(c1)c(C1=CCNCC1)cn2S(=O)(=O)c1ccc2cccnc2c1 | Non-Toxic | Non-Toxic | 18 | 5.20 | 5.30 | 9 | inactive | < 4.00 | > 5000 | 18 | 18 | Active | < 4.00 | 4 | Dose-dependent effect | 1 | < 13 | > 5000 | 4.00 | 0.1 to 0.6 | pKi [16]: 8.70; Ratio Ki (Homo sapiens [17]): 70; inhibition [18]: 11%; Ratio Ki (Homo sapiens [19]): 70; Activity (Rattus norvegicus [20]): Active; inhibition (INH) [21]: Not Active; inhibition [22]: 41%; pIC50 (Cytochrome P450 3A4): 4.70; pIC50 (Cytochrome P450 2C19): < 4.00 |
